Columns and labels:
Type in all cases: in vivo, postmenopausal Japanese women
[1] = Pharmacokinetics: plasma teriparatide acetate concentration
Outline: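 Plasma was sampled before and at 15, 30, 45, 60, 90, 120, 180, 240, 360 and 720 min after one s.c. injection at 0800 h in postmenopausal women. Drug was assayed with a rat PTH IRMA kit (range 10 to 1,000 pg/mL). Cmax, AUClast, AUCinf, Tmax and T1/2 were derived for active-dose recipients only. Concentrations are given as mean ± SD.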

intact PTH = assay: Serum intact PTH; settings: n = 10
Outline: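 Intact PTH in serum was measured by electrochemiluminescence immunoassay. Postmenopausal women aged 60–79 y were randomised double-blind to placebo or a single s.c. dose, given at 0800 h straight after baseline sampling. Blood was drawn at 15, 30, 45, 60, 90, 120, 180, 240, 360 and 720 min, then mornings of days 2, 4, 6, 8, 11, 13 and 15. Baseline median and follow-up distribution were reported.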

[2] = system: 1,25-Dihydroxy vitamin D (1,25(OH)2D); assay: Serum 1,25; settings: n = 10
Outline: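 Serum 1,25(OH)2D was measured by radio receptor assay (inter-assay CV 11.3–13.2 %), with each participant's samples in a single batch. Women aged 60–79 y received one s.c. injection or placebo at 0800 h after baseline blood, in a double-blind randomised design. Sampling ran from 15–720 min and on mornings of days 2, 4, 6, 8, 11, 13 and 15. Median baseline and follow-up distribution were tabulated.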

osteocalcin = assay: Bone formation marker serum osteocalcin; settings: n = 10
Outline: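 Women aged 60–79 y were randomised double-blind to placebo or one s.c. injection at 0800 h, given after baseline blood. Serum was sampled 15–720 min post-dose, then each morning on days 2, 4, 6, 8, 11, 13 and 15. Osteocalcin was measured by BGP-IRMA (inter-assay CV 4.7–7.6 %), in a single batch per participant. Values were summarised as baseline median and follow-up distribution.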

P1NP = assay: Bone formation marker serum P1NP; settings: n = 10
Outline: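 Randomised, double-blind, placebo-controlled trial in women aged 60–79 y. A single s.c. dose was given at 0800 h after baseline sampling. Serum was drawn 15–720 min post-dose and on mornings of days 2, 4, 6, 8, 11, 13 and 15. P1NP was measured by radioimmunoassay (inter-assay CV 2.7–5.0 %), with each subject's samples in one batch. Median baseline and follow-up distribution were reported.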

[3] = system: Serum cross-linked N-telopeptide of type I collagen (NTX); assay: Bone resorption marker serum NTX; settings: n = 10
Outline: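 Serum NTX was measured by ELISA (inter-assay CV 6.9–11.1 %), with all of a participant's samples run together. The trial was a placebo-controlled, double-blind, single-centre study in postmenopausal women aged 60–79 y, each given one s.c. injection after 0800 h baseline sampling. Blood was taken at 15–720 min and on mornings of days 2–15. Baseline median and follow-up distribution were tabulated.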

[4] = system: urinary cross-linked C-telopeptide of type I collagen (CTX); assay: Bone resorption marker urinary CTX; settings: n = 10
Outline: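 Urine was collected at baseline (0800 h), at 120, 240, 360 and 720 min after a single s.c. injection, and on mornings of days 2, 4, 6, 8, 11, 13 and 15. Subjects were postmenopausal women aged 60–79 y in a randomised, double-blind, placebo-controlled design. CTX was measured by ELISA (inter-assay CV 2.4–9.0 %), with each participant's samples in one batch. Median and distribution were summarised.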

[5] = Safety: adverse events after injection
Outline: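 Adverse events were recorded after a single s.c. injection of drug or identical-looking placebo in a randomised, double-blind study of postmenopausal women aged 60–79 y, with 10 per group. Events and abnormal laboratory changes were coded by MedDRA/J version 9.0 by system organ class and preferred term, and classified as adverse drug reactions where applicable. Follow-up lasted until day 15.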

[6] = 4 to 15 days, 28.2 μg single s.c.
[7] = 4 to 15 days, 56.5 μg single s.c.

Tmax ([1]; female, human, sc): 1 h
AUC(0-inf) ([1]; female, human, sc, 28.2 ug): 0.468 ng·h/mL
AUC(0-inf) ([1]; female, human, sc, 56.5 ug): 0.879 ng·h/mL
AUC(0-t) ([1]; female, human, sc, 56.5 ug): 0.832 ng·h/mL
time after injection at which teriparatide concentration disappeared ([1]; single s.c. injection 28.2 or 56.5 μg): 6 h
SMILES: CC[C@H](C)[C@H](NC(=O)[C@H](CCC(=O)O)NC(=O)[C@H](CO)NC(=O)[C@@H](NC(=O)[C@@H](N)CO)C(C)C)C(=O)N[C@@H](CCC(N)=O)C(=O)N[C@@H](CC(C)C)C(=O)N[C@@H](CCSC)C(=O)N[C@@H](Cc1cnc[nH]1)C(=O)N[C@@H](CC(N)=O)C(=O)N[C@@H](CC(C)C)C(=O)NCC(=O)N[C@@H](CCCCN)C(=O)N[C@@H](Cc1cnc[nH]1)C(=O)N[C@@H](CC(C)C)C(=O)N[C@@H](CC(N)=O)C(=O)N[C@@H](CO)C(=O)N[C@@H](CCSC)C(=O)N[C@@H](CCC(=O)O)C(=O)N[C@@H](CCCN=C(N)N)C(=O)N[C@H](C(=O)N[C@@H](CCC(=O)O)C(=O)N[C@@H](Cc1c[nH]c2ccccc12)C(=O)N[C@@H](CC(C)C)C(=O)N[C@@H](CCCN=C(N)N)C(=O)N[C@@H](CCCCN)C(=O)N[C@@H](CCCCN)C(=O)N[C@@H](CC(C)C)C(=O)N[C@@H](CCC(N)=O)C(=O)N[C@@H](CC(=O)O)C(=O)N[C@H](C(=O)N[C@@H](Cc1cnc[nH]1)C(=O)N[C@@H](CC(N)=O)C(=O)N[C@@H](Cc1ccccc1)C(=O)O)C(C)C)C(C)C [teriparatide]
Intact-PTH, Max (intact PTH; 2 to 24 h, 28.2 μg single s.c.): 66.0 pg/mL
Intact-PTH, Median (intact PTH; 2 to 24 h, 28.2 μg single s.c.): 34.5 pg/mL
Intact-PTH, Min (intact PTH; 2 to 24 h, 28.2 μg single s.c.): 17.0 pg/mL
Intact-PTH, Max (intact PTH; 2 to 24 h, 56.5 μg single s.c.): 65.0 pg/mL
Intact-PTH, Median (intact PTH; 2 to 24 h, 56.5 μg single s.c.): 35.0 pg/mL
Intact-PTH, Min (intact PTH; 2 to 24 h, 56.5 μg single s.c.): 18.0 pg/mL
Intact-PTH, Max (intact PTH; [6]): 64.0 pg/mL
Intact-PTH, Median (intact PTH; [6]): 45.5 pg/mL
Intact-PTH, Min (intact PTH; [6]): 25.0 pg/mL
Intact-PTH, Max (intact PTH; [7]): 109.0 pg/mL
Intact-PTH, Median (intact PTH; [7]): 49.0 pg/mL
Intact-PTH, Min (intact PTH; [7]): 26.0 pg/mL
1,25(OH)2D, Max ([2]; 2 to 24 h, 28.2 μg single s.c.): 118.0 pg/mL
1,25(OH)2D, Median ([2]; 2 to 24 h, 28.2 μg single s.c.): 67.5 pg/mL
1,25(OH)2D, Min ([2]; 2 to 24 h, 28.2 μg single s.c.): 37.0 pg/mL
1,25(OH)2D, Max ([2]; 2 to 24 h, 56.5 μg single s.c.): 136.0 pg/mL
1,25(OH)2D, Median ([2]; 2 to 24 h, 56.5 μg single s.c.): 70.5 pg/mL
1,25(OH)2D, Min ([2]; 2 to 24 h, 56.5 μg single s.c.): 33.0 pg/mL
1,25(OH)2D, Max [2, 6]: 99.0 pg/mL
1,25(OH)2D, Median [2, 6]: 56.0 pg/mL
1,25(OH)2D, Min [2, 6]: 21.0 pg/mL
1,25(OH)2D, Max [2, 7]: 94.0 pg/mL
1,25(OH)2D, Median [2, 7]: 54.0 pg/mL
1,25(OH)2D, Min [2, 7]: 18.0 pg/mL
Serum osteocalcin, Max (osteocalcin; 2 to 24 h, 28.2 μg single s.c.): 12.7 ng/mL
Serum osteocalcin, Median (osteocalcin; 2 to 24 h, 28.2 μg single s.c.): 7.6 ng/mL
Serum osteocalcin, Min (osteocalcin; 2 to 24 h, 28.2 μg single s.c.): 4.6 ng/mL
Serum osteocalcin, Max (osteocalcin; 2 to 24 h, 56.5 μg single s.c.): 16.7 ng/mL
Serum osteocalcin, Median (osteocalcin; 2 to 24 h, 56.5 μg single s.c.): 7.4 ng/mL
Serum osteocalcin, Min (osteocalcin; 2 to 24 h, 56.5 μg single s.c.): 3.2 ng/mL
Serum osteocalcin, Max (osteocalcin; [6]): 12.2 ng/mL
Serum osteocalcin, Median (osteocalcin; [6]): 8.1 ng/mL
Serum osteocalcin, Min (osteocalcin; [6]): 4.6 ng/mL
Serum osteocalcin, Max (osteocalcin; [7]): 17.9 ng/mL
Serum osteocalcin, Median (osteocalcin; [7]): 7.9 ng/mL
Serum osteocalcin, Min (osteocalcin; [7]): 4.3 ng/mL
Serum P1NP, Max (P1NP; 2 to 24 h, 28.2 μg single s.c.): 77.4 ng/mL
Serum P1NP, Median (P1NP; 2 to 24 h, 28.2 μg single s.c.): 47.4 ng/mL
Serum P1NP, Min (P1NP; 2 to 24 h, 28.2 μg single s.c.): 28.0 ng/mL
Serum P1NP, Max (P1NP; 2 to 24 h, 56.5 μg single s.c.): 101.0 ng/mL
Serum P1NP, Median (P1NP; 2 to 24 h, 56.5 μg single s.c.): 49.1 ng/mL
Serum P1NP, Min (P1NP; 2 to 24 h, 56.5 μg single s.c.): 13.0 ng/mL
Serum P1NP, Max (P1NP; [6]): 80.2 ng/mL
Serum P1NP, Median (P1NP; [6]): 53.5 ng/mL
Serum P1NP, Min (P1NP; [6]): 30.7 ng/mL
Serum P1NP, Max (P1NP; [7]): 118.0 ng/mL
Serum P1NP, Median (P1NP; [7]): 56.9 ng/mL
Serum P1NP, Min (P1NP; [7]): 18.3 ng/mL
Serum NTX, Max ([3]; 2 to 24 h, 28.2 μg single s.c.): 21.7 nM BCE/L
Serum NTX, Median ([3]; 2 to 24 h, 28.2 μg single s.c.): 14.2 nM BCE/L
Serum NTX, Min ([3]; 2 to 24 h, 28.2 μg single s.c.): 9.2 nM BCE/L
Serum NTX, Max ([3]; 2 to 24 h, 56.5 μg single s.c.): 27.7 nM BCE/L
Serum NTX, Median ([3]; 2 to 24 h, 56.5 μg single s.c.): 13.8 nM BCE/L
Serum NTX, Min ([3]; 2 to 24 h, 56.5 μg single s.c.): 7.2 nM BCE/L
Serum NTX, Max [3, 6]: 20.4 nM BCE/L
Serum NTX, Median [3, 6]: 13.2 nM BCE/L
Serum NTX, Min [3, 6]: 7.2 nM BCE/L
Serum NTX, Max [3, 7]: 20.6 nM BCE/L
Serum NTX, Median [3, 7]: 10.7 nM BCE/L
Serum NTX, Min [3, 7]: 7.5 nM BCE/L
Urinary CTX, Max ([4]; 2 to 24 h, 28.2 μg single s.c.): 958.0 µg/mmol
Urinary CTX, Median ([4]; 2 to 24 h, 28.2 μg single s.c.): 402.5 µg/mmol
Urinary CTX, Min ([4]; 2 to 24 h, 28.2 μg single s.c.): 192.0 µg/mmol
Urinary CTX, Max ([4]; 2 to 24 h, 56.5 μg single s.c.): 1190.0 µg/mmol
Urinary CTX, Median ([4]; 2 to 24 h, 56.5 μg single s.c.): 508.5 µg/mmol
Urinary CTX, Min ([4]; 2 to 24 h, 56.5 μg single s.c.): 238.0 µg/mmol
Urinary CTX, Max [4, 6]: 655.0 µg/mmol
Urinary CTX, Median [4, 6]: 351.0 µg/mmol
Urinary CTX, Min [4, 6]: 106.0 µg/mmol
Urinary CTX, Max [4, 7]: 972.0 µg/mmol
Urinary CTX, Median [4, 7]: 351.0 µg/mmol
Urinary CTX, Min [4, 7]: 142.0 µg/mmol
Any adverse event ([5]; 28.2 μg single s.c., n = 10): 10 (100) n (%)
Decreased appetite ([5]; 28.2 μg single s.c., n = 10): 1 (10) n (%)
Decreased blood pressure ([5]; 28.2 μg single s.c., n = 10): 1 (10) n (%)
Erythema ([5]; 28.2 μg single s.c., n = 10): 1 (10) n (%)
Muscle spasms ([5]; 28.2 μg single s.c., n = 10): 1 (10) n (%)
Palpitations ([5]; 28.2 μg single s.c., n = 10): 1 (10) n (%)
Positional vertigo ([5]; 28.2 μg single s.c., n = 10): 1 (10) n (%)
Rhinorrhea ([5]; 28.2 μg single s.c., n = 10): 1 (10) n (%)
Somnolence ([5]; 28.2 μg single s.c., n = 10): 1 (10) n (%)
Vomiting ([5]; 28.2 μg single s.c., n = 10): 1 (10) n (%)
Any adverse event ([5]; 56.5 μg single s.c., n = 10): 10 (100) n (%)
Conjunctival hyperemia ([5]; 56.5 μg single s.c., n = 10): 1 (10) n (%)
Decreased appetite ([5]; 56.5 μg single s.c., n = 10): 1 (10) n (%)
Eye pain ([5]; 56.5 μg single s.c., n = 10): 1 (10) n (%)
Headache ([5]; 56.5 μg single s.c., n = 10): 3 (30) n (%)
Hot flashes ([5]; 56.5 μg single s.c., n = 10): 1 (10) n (%)
Nasopharyngitis ([5]; 56.5 μg single s.c., n = 10): 1 (10) n (%)
Nausea ([5]; 56.5 μg single s.c., n = 10): 1 (10) n (%)
Pharynx discomfort ([5]; 56.5 μg single s.c., n = 10): 1 (10) n (%)
Rhinorrhea ([5]; 56.5 μg single s.c., n = 10): 1 (10) n (%)
Somnolence ([5]; 56.5 μg single s.c., n = 10): 5 (50) n (%)
Vomiting ([5]; 56.5 μg single s.c., n = 10): 1 (10) n (%)
severity and outcome of ADRs ([5]; 28.2 and 56.5 μg groups, most ADRs): mild and resolved without intervention
changes in laboratory values before or after administration ([5]; throughout the study duration): no significant changes

Reference: PMC3536955 (Osteoporosis International, 2012)
